Laboratory results taken from ChEMBL document CHEMBL3243929, “Cannabinoids. 2. Synthesis and central nervous system activities of some B-ring homocannabinoid derivatives and related lactones” (1977).
Activity calls are given as the source filed them. No cut-off for these calls is given here.

What was measured:
Rattus norvegicus [1] = assay: CNS activity in rat assessed as decrease in septal-lesioned-induced hyperactivity at 10 mg/kg, po by septal-lesioned rat test; assay type: functional, organism-based; set-up: dose 10 mg/kg
Summary of the method: (§1)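 Oral dosing in rats in the septal-lesioned and muricidal assays, with a 10 mg/kg po screening dose. Active compounds were titrated down to a minimum effective dose. Vehicle controls were given on the same injection-volume basis.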

Mus musculus [2] = assay: CNS activity in po dosed mouse assessed as decrease in early exploratory behavior in activity cage; assay type: functional; conditions: read-out: MED
Summary of the method: (§2)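 Oral dosing in mice, with a 20 mg/kg po screening dose. Active compounds were titrated down to a minimum effective dose. Vehicle controls were given on the same injection-volume basis.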

Rattus norvegicus [3] = assay: CNS activity in rat assessed as increase in latency to kill at 10 mg/kg, po by muricidal rat test; assay type: functional, organism-based; set-up: dose 10 mg/kg; summary of the method: as §1
Rattus norvegicus [4] = assay: CNS activity in po dosed rat assessed as increase in latency to kill by muricidal rat test; assay type: functional; conditions: read-out: MED; summary of the method: as §1
Rattus norvegicus [5] = assay: CNS activity in po dosed rat assessed as decrease in septal-lesioned-induced hyperactivity by septal-lesioned rat test; assay type: functional; conditions: read-out: MED; summary of the method: as §1
Mus musculus [6] = assay: CNS activity in mouse assessed as decrease in early exploratory behavior in activity cage at 20 mg/kg, po; assay type: functional, organism-based; set-up: dose 20 mg/kg; summary of the method: as §2

Structure (SMILES) | Activity (Rattus norvegicus [1]) | minimal effective dose (Mus musculus [2]) [mg/kg] | Activity (Rattus norvegicus [3]) | minimal effective dose (Rattus norvegicus [4]) [mg/kg] | minimal effective dose (Rattus norvegicus [5]) [mg/kg] | Activity (Mus musculus [6])
CCCCCCC(C)(C)c1cc(O)c2c(c1)OCC(C)(C)C1=C2CC(C)CC1 (centres undefined) | inactive | 20 | inactive |  |  | 
CCCCCCC(C)(C)c1cc(O)c2c(c1)OC(=O)CC1=C2CC(C)CC1 (centres undefined) | inactive | 5 |  | 5 |  | 
CCCCCc1cc(O)c2c(c1)OC(C)(C)[C@@H]1CCC(C)=C[C@@H]21 [DRONABINOL] | inactive | 10 |  | 5 |  | 
CCCCCCC(C)(C)c1cc(O)c2c(c1)OC(C)(C)C1=C2CC(C)CC1 (centres undefined) |  | 0.62 |  | 0.62 | 1.25 | 
CCCCCCC(C)(C)c1cc(O)c2c3c(c(=O)oc2c1)CCC(C)C3 (centres undefined) | inactive |  | inactive |  |  | inactive
CCCCCCC(C)(C)c1cc(O)c2c(c1)OC(=O)C(C)(C)C1=C2CC(C)CC1 (centres undefined) | inactive |  | inactive |  |  | inactive
CCCCCCC(C)(C)c1cc(O)c2c(c1)OC(C)(C)CC1=C2CC(C)CC1 (centres undefined) | inactive | 2.5 |  | 2.5 |  | 
CCCCCCC(C)(C)c1cc(O)c2c(c1)OCCC1=C2CC(C)CC1 (centres undefined) |  | 1.25 |  | 1.25 | 1.25 | 
